The values that follow come from ChEMBL document CHEMBL1150156, “Semisynthesis of new sarcophine derivatives with chemopreventive activity” (J Nat Prod, 2002).

Each structure is given as a SMILES string. A value given as a limit tells only on which side of the number the result lay.

A short description of data set [1]: Cytotoxicity against human Raji cells assessed as cell viability at 100 molar ratio. It is filed as cell-based. The conditions noted are these: read-out: Activity. A digest of the protocol: (§1)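 Raji cells (EBV nonproducer type) serve as indicator cells in the TPA-induced EBV-EA activation assay. Sample is dosed as a mol ratio to TPA, with TPA at 32 pmol; ×1000 corresponds to 32 nmol/mL sample. Viability of the indicator cells is reported as a percentage.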

The subject of data set [2] is Raji. In words: Inhibition of TPA-induced EBV-early antigen activation in human Raji cells assessed as early antigen induction at 100 molar ratio relative to TPA. It is filed as cell-based. Conditions: human gammaherpesvirus 4. The method in brief: (§2)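 EBV early antigen induction is measured in Raji cells (virus nonproducer type) stimulated with TPA at 32 pmol. Sample concentration is expressed as mol ratio/TPA; ×1000 equals 32 nmol/mL. EA induction is expressed as a percentage of the positive (TPA-only) value, set as 100%.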

The nature of data set [3]: Cytotoxicity against human Raji cells assessed as cell viability at 10 molar ratio. In kind it is cell-based. Conditions: read-out: Activity. The method in brief:
as §1

The test system of data set [4] is Raji. In words: Inhibition of TPA-induced EBV-early antigen activation in human Raji cells assessed as early antigen induction at 10 molar ratio relative to TPA. Conditions: human gammaherpesvirus 4.
The test system of data set [5] is Raji. The data set can be described thus: Inhibition of TPA-induced EBV-early antigen activation in human Raji cells assessed as early antigen induction at 500 molar ratio relative to TPA. Conditions: human gammaherpesvirus 4. In kind it is cell-based. A digest of the protocol:
as §2

The test system of data set [6] is Raji. The data set can be described thus: Inhibition of TPA-induced EBV-early antigen activation in human Raji cells assessed as early antigen induction at 1000 molar ratio relative to TPA. In kind it is cell-based. Conditions: human gammaherpesvirus 4. The method in brief:
as §2

Data set [7] in a line: Cytotoxicity against human Raji cells assessed as cell viability at 500 molar ratio. The conditions noted are these: read-out: Activity. In kind it is cell-based. The method in brief:
as §1

Data set [8] can be described thus: Cytotoxicity against human Raji cells assessed as cell viability at 1000 molar ratio. In kind it is cell-based. Conditions: read-out: Activity. The method in brief: as §1

Regarding `C/C1=C\C=C(\[C@@](C)(O)CO)C[C@H](O)/C(C)=C/CC[C@]2(C)O[C@H]2CC1`, in data set [1], the viability at 100 molar ratio is above 80%. Also, the EBV early antigen induction (% of TPA-only control) in the data set with Raji [2] amounted to 74.6%; in the data set with Raji [6], 5.9%. Also, the viability at 10 molar ratio in data set [3] is above 80%. Also, the EBV early antigen induction relative to TPA with Raji [4] was 93.8%. For the same compound, the EBV early antigen induction (% of TPA control) with Raji [5] was found to be 55.8%. For the same compound, the viability at 500 molar ratio in data set [7] is above 80%. In addition, the viability at 1000 molar ratio in data set [8] turned out to be 60%.
With `CC1=C2CC/C(C)=C/CC[C@]3(C)O[C@H]3CC/C(C)=C/[C@@H]2OC1=O` [SARCOPHINE], in data set [1], the viability at 100 molar ratio was above 80%. Also, the EBV early antigen induction (% of TPA-only control) with Raji [2] was 84%; with Raji [6], 19.6%. Further, the viability at 10 molar ratio in data set [3] is above 80%. Moreover, in the data set with Raji [4], the EBV early antigen induction relative to TPA was found to be 100%. The EBV early antigen induction (% of TPA control) in the data set on Raji [5] is 67.5%. Besides, the viability at 500 molar ratio in data set [7] is above 80%. Also, the viability at 1000 molar ratio in data set [8] amounted to 60%.
For `C/C(CO)=C1\CC/C(C)=C/CC[C@]2(C)O[C@H]2CC/C(C)=C/[C@@H]1O`, the viability at 100 molar ratio in data set [1] is above 80%. For the same compound, the results for the EBV early antigen induction (% of TPA-only control) with Raji [2] and with Raji [6] were 75.5% and 9.6%, respectively. The viability at 10 molar ratio in data set [3] was above 80%. Also, the EBV early antigen induction relative to TPA in the data set with Raji [4] stood at 94.1%. Moreover, the EBV early antigen induction (% of TPA control) in the data set with Raji [5] turned out to be 57.3%. In addition, the viability at 500 molar ratio in data set [7] was above 80%. Moreover, in data set [8], the viability at 1000 molar ratio is 60%.
With `CC1=C2C[C@H](O)/C(C)=C/CC[C@]3(C)O[C@H]3CC/C(C)=C/[C@@H]2OC1=O`, the viability at 100 molar ratio in data set [1] is above 80%. Besides, the EBV early antigen induction (% of TPA-only control) stood at 81.3% with Raji [2] and 14.2% in the data set on Raji [6]. Besides, the viability at 10 molar ratio in data set [3] was above 80%. Also, the EBV early antigen induction relative to TPA in the data set on Raji [4] amounted to 100%. For the same compound, in the data set with Raji [5], the EBV early antigen induction (% of TPA control) was 62.8%. Further, the viability at 500 molar ratio in data set [7] is above 80%. In addition, in data set [8], the viability at 1000 molar ratio is 60%.
With `CC1=C2CC/C(C=O)=C/CC[C@]3(C)O[C@H]3CC/C(C)=C/[C@@H]2OC1=O`, the viability at 100 molar ratio in data set [1] is above 80%. Also, the EBV early antigen induction (% of TPA-only control) worked out at 81.3% in the data set with Raji [2] and 12.7% in the data set with Raji [6]. The viability at 10 molar ratio in data set [3] is above 80%. Further, in the data set with Raji [4], the EBV early antigen induction relative to TPA turned out to be 96%. Also, in the data set on Raji [5], the EBV early antigen induction (% of TPA control) was determined as 60.8%. For the same compound, the viability at 500 molar ratio in data set [7] is above 80%. In addition, the viability at 1000 molar ratio in data set [8] is 60%.
For `C/C1=C\C=C(\[C@@](C)(O)CO)CC(=O)/C(C)=C/CC[C@]2(C)O[C@H]2CC1`, the viability at 100 molar ratio in data set [1] is above 80%. Moreover, the EBV early antigen induction (% of TPA-only control) is 75.1% in the data set on Raji [2] and 8.3% in the data set on Raji [6]. Moreover, the viability at 10 molar ratio in data set [3] was above 80%. For the same compound, in the data set with Raji [4], the EBV early antigen induction relative to TPA turned out to be 94%. Besides, the EBV early antigen induction (% of TPA control) in the data set with Raji [5] came to 56.7%. Further, in data set [7], the viability at 500 molar ratio was above 80%. For the same compound, in data set [8], the viability at 1000 molar ratio is 60%.
As for `C/C1=C\C=C(\[C@@](C)(O)CO)C[C@@H](O)/C(C)=C/CC[C@]2(C)O[C@H]2CC1`, in data set [1], the viability at 100 molar ratio is above 80%. For the same compound, the figures for the EBV early antigen induction (% of TPA-only control) with Raji [2] and with Raji [6] were 72.9% and 5.7%, respectively. Moreover, the viability at 10 molar ratio in data set [3] was above 80%. In the data set with Raji [4], the EBV early antigen induction relative to TPA was 92.6%. The EBV early antigen induction (% of TPA control) in the data set with Raji [5] was 54.2%. Besides, the viability at 500 molar ratio in data set [7] is above 80%. The viability at 1000 molar ratio in data set [8] is 60%.
As to `C/C1=C\C=C(\[C@@](C)(O)CO)CC/C(C=O)=C/CC[C@]2(C)O[C@H]2CC1`, the viability at 100 molar ratio in data set [1] was above 80%. The EBV early antigen induction (% of TPA-only control) was found to be 71.3% in the data set with Raji [2] and 3.6% with Raji [6]. Besides, the viability at 10 molar ratio in data set [3] was above 80%. In addition, the EBV early antigen induction relative to TPA with Raji [4] turned out to be 90.6%. The EBV early antigen induction (% of TPA control) with Raji [5] is 52.4%. The viability at 500 molar ratio in data set [7] was above 80%. For the same compound, in data set [8], the viability at 1000 molar ratio amounted to 60%.
With `C/C1=C\C=C(\C(C)C)[C@@H](O)C/C(C)=C/CC/C(C)=C/CC1`, the viability at 100 molar ratio in data set [1] was above 80%. For the same compound, the EBV early antigen induction (% of TPA-only control) with Raji [2] came out at 79.1%; with Raji [6], 11.7%. Besides, the viability at 10 molar ratio in data set [3] was above 80%. In addition, the EBV early antigen induction relative to TPA in the data set with Raji [4] stood at 97.3%. The EBV early antigen induction (% of TPA control) in the data set on Raji [5] worked out at 60.4%. Besides, the viability at 500 molar ratio in data set [7] was above 80%. In addition, the viability at 1000 molar ratio in data set [8] was found to be 50%.
